ChEMBL document CHEMBL4138308, “Simultaneous Targeting of RGD-Integrins and Dual Murine Double Minute Proteins in Glioblastoma Multiforme” (J Med Chem, 2018)
pIC50: −log10 of the molar value. Blank lines part the entries; values can stand above or below the compound they belong to. Active and inactive are the calls of the source. The calls are words filed in the database; no cut-off is given here.

What was measured:
Integrin alpha-V/beta-3 = Integrin alpha-V/beta-3 (Homo sapiens, UniProt P05106+P06756); test: Inhibition of vitronectin binding to human alphaVbeta3 integrin after 1 hr by ELISA; assay type: protein-complex assay
Integrin alpha-V/beta-3, sequence (P05106 27-788 limits assumed): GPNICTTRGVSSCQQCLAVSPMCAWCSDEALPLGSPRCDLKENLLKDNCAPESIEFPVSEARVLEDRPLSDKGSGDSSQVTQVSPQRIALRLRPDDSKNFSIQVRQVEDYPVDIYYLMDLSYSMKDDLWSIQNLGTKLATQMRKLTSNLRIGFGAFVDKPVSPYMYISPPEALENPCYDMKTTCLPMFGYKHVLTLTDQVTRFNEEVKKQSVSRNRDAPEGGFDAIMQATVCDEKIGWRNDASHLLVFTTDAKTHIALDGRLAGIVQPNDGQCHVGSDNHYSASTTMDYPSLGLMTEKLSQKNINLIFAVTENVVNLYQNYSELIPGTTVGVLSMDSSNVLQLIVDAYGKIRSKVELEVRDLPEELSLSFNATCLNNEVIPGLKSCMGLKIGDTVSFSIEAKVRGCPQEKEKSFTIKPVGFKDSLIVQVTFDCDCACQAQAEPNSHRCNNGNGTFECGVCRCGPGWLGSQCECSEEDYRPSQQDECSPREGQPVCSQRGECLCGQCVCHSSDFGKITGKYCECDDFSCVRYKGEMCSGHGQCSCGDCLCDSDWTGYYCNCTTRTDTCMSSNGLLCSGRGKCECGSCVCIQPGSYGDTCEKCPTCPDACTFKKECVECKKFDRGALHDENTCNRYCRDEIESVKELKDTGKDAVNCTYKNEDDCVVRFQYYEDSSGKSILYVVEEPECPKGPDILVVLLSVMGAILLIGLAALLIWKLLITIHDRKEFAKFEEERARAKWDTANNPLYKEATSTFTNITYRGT
Integrin alpha-V/beta-3, sequence (P06756 31-889 limits assumed): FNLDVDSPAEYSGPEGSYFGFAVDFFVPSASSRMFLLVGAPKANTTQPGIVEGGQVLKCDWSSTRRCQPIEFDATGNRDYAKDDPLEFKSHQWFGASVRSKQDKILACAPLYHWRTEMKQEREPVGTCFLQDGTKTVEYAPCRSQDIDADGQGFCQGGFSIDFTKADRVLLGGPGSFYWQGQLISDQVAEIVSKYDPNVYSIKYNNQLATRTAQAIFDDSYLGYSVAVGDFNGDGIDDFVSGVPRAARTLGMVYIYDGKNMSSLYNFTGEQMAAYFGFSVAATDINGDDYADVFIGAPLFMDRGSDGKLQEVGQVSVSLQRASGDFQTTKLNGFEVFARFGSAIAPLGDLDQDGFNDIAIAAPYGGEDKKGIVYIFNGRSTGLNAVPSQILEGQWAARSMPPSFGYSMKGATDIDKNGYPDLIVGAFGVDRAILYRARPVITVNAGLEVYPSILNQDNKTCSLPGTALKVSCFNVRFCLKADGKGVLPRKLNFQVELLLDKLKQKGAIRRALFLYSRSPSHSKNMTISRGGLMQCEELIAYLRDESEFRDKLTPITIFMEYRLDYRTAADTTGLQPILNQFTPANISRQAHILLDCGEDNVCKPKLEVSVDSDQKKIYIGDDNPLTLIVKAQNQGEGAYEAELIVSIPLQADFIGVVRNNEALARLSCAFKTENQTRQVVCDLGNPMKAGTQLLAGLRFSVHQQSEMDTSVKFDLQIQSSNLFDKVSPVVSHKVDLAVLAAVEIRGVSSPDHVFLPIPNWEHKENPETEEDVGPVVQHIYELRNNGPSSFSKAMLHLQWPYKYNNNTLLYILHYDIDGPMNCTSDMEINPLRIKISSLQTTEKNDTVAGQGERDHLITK
Integrin alpha-V/beta-3, sequence (P06756 891-1048 limits assumed): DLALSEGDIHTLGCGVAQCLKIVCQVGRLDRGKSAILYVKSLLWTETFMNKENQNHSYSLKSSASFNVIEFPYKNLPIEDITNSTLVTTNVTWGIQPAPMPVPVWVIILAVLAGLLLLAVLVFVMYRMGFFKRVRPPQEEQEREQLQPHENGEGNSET
Summary of the method: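 Plates coated overnight at 4 °C with vitronectin 1.0 μg/mL in carbonate buffer pH 9.6, blocked 1 h with TSB (Ca2+, Mg2+, Mn2+, 1% BSA). Soluble human αvβ3 (final 1.0 μg/mL) with inhibitor (final 0.128–400 nM) 1 h at room temperature; detection by anti-CD51/61 then peroxidase secondary, absorbance 405 nm. Duplicates; IC50 from curve inflection point; internal standard per plate.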

Integrin alpha-5/beta-1 = Integrin alpha-5/beta-1 (Homo sapiens, UniProt P05556+P08648); test: Inhibition of fibronectin binding to soluble alpha5beta1 integrin (unknown origin) after 1 hr by ELISA; assay type: protein-complex assay
Integrin alpha-5/beta-1, sequence (P05556 21-798 limits assumed): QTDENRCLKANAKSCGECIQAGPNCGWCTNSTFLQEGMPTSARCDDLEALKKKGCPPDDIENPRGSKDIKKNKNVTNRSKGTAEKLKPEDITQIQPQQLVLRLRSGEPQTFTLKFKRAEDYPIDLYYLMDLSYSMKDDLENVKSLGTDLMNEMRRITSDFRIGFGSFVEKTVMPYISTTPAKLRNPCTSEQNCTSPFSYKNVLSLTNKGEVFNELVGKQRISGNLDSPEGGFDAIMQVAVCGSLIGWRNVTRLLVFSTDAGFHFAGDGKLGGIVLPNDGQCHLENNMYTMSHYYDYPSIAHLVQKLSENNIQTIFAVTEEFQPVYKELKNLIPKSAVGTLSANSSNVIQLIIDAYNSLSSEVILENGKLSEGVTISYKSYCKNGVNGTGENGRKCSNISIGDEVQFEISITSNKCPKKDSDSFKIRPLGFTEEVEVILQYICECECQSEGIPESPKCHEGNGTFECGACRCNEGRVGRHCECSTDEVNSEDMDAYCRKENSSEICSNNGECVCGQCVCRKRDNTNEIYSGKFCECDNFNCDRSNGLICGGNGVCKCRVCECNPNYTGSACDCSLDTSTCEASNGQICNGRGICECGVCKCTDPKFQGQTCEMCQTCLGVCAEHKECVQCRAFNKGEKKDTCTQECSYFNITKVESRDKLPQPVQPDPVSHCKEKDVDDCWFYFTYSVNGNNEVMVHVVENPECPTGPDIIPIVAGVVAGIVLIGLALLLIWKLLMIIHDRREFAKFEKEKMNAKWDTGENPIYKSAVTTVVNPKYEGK
Integrin alpha-5/beta-1, sequence (P08648 42-894 limits assumed): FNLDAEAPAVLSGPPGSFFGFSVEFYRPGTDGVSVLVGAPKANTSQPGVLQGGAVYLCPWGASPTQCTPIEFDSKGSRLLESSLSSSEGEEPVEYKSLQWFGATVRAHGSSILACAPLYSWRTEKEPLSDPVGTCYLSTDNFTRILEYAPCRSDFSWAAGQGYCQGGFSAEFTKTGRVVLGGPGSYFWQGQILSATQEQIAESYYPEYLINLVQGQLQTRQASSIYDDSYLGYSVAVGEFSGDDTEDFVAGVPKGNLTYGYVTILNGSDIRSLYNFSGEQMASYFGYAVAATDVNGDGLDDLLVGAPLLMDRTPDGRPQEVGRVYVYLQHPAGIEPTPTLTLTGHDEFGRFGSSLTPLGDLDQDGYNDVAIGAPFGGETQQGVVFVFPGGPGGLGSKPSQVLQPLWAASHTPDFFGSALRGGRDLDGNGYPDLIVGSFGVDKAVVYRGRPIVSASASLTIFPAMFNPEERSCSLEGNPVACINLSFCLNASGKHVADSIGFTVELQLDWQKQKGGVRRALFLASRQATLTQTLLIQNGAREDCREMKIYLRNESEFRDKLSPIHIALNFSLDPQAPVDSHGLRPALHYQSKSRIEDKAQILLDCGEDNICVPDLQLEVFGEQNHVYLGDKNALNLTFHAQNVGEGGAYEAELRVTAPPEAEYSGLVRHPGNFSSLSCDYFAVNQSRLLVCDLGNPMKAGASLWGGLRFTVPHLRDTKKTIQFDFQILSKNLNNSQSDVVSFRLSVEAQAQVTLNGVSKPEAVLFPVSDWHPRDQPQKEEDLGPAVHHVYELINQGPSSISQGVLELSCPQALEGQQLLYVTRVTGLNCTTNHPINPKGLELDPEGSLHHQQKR
Integrin alpha-5/beta-1, sequence (P08648 895-1049 limits assumed): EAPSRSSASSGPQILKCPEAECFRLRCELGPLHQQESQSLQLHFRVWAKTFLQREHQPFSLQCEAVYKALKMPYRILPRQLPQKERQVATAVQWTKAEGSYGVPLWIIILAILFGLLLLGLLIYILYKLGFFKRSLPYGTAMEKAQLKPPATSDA

[1] = biological target: T1, Protein Mdm4 (Homo sapiens) (UniProt O15151); test: Inhibition of MDM4 in human U87MG cells assessed as increase in PUMA mRNA expression at 100 nM after 24 hrs in presence of alphaVbeta3 inhibitor cilengitide by RT-PCR method; assay type: cell-based
T1 sequence (whole entry): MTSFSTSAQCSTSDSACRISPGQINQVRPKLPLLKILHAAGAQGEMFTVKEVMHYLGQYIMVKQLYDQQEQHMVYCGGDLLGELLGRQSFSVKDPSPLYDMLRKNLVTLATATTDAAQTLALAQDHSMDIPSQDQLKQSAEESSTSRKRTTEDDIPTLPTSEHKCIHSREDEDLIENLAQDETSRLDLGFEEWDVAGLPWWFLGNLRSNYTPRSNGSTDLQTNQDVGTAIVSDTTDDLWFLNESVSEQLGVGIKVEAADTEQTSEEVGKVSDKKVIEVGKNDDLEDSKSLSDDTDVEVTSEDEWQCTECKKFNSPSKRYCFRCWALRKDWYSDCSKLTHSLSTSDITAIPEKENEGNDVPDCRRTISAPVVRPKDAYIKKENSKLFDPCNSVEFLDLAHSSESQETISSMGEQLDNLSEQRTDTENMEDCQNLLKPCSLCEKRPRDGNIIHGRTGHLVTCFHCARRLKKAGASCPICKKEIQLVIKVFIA
Summary of the method: (§1)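 U87MG cells exposed to agents at 100 nM, alone or combined, for 8 or 24 h; total RNA extracted, cDNA made from 500 ng RNA, MDM2, PUMA and p21 transcripts quantified by real-time PCR. Data as % of DMSO control, mean ± SEM, N = 3.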

[2] = biological target: T1, Protein Mdm4 (Homo sapiens); test: Inhibition of MDM4 in human U87MG cells assessed as increase in PUMA mRNA expression at 100 nM after 24 hrs in presence of MDM2 inhibitor nutlin-3 by RT-PCR method; assay type: cell-based; summary of the method: as §1
[3] = biological target: T1, Protein Mdm4 (Homo sapiens); test: Inhibition of MDM4 in human U87MG cells assessed as increase in p21 mRNA expression at 100 nM after 24 hrs by RT-PCR method; assay type: cell-based; summary of the method: as §1
[4] = biological target: T1, Protein Mdm4 (Homo sapiens); test: Inhibition of MDM4 in human U87MG cells assessed as increase in PUMA mRNA expression at 100 nM after 24 hrs by RT-PCR method; assay type: cell-based; summary of the method: as §1
U-87 MG [5] = test: Antiproliferative activity against human U87MG cells at 100 nM after 72 hrs in presence of alphaVbeta3 inhibitor cilengitide and MDM2 inhibitor nutlin-3 by MTS assay; assay type: functional, cell-based; details: U-87MG ATCC
Summary of the method: (§2)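 Cells seeded ~5000 cells/cm2, after 24 h medium replaced with compound in DMSO (DMSO 1% v/v in controls), alone or in combination at 100 nM each, or concentration series (U87MG 1–100 nM). 72 h exposure; proliferation read by MTS, expressed as % of DMSO control (mean ± SEM, N = 3); IC50 from sigmoid dose–response fit.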

U-87 MG [6] = test: Anti-invasive activity in human U87MG cells at 10 uM after 24 hrs in presence of MDM2 inhibitor nutlin-3 and alphaVbeta3 inhibitor cilengitide by transwell assay; assay type: functional, cell-based; details: U-87MG ATCC
Summary of the method: (§3)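 U87MG cells suspended in serum-free medium (60,000 cells), treated at 10 μM (each agent at 10 μM when combined), placed in upper chamber of Matrigel-coated (0.32 mg/mL) transwell; lower chamber RPMI with 10% FBS. Invasion 24 h at 37 °C; cells on lower membrane surface fixed with p-formaldehyde, crystal violet stained, counted in five random fields per filter. Mean ± SEM vs DMSO control.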

[7] = biological target: T1, Protein Mdm4 (Homo sapiens); test: Inhibition of MDM4 in human U87MG cells assessed as increase in MDM2 mRNA expression at 100 nM after 8 hrs in presence of MDM2 inhibitor nutlin-3 by RT-PCR method; assay type: cell-based; summary of the method: as §1
[8] = biological target: T1, Protein Mdm4 (Homo sapiens); test: Inhibition of MDM4 in human U87MG cells assessed as increase in p53 accumulation at 100 nM after 24 hrs in presence of MDM2 inhibitor nutlin-3 by Western blot method; assay type: cell-based
Summary of the method: (§4)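 U87MG cells treated 24 h with agents at 100 nM, alone or combined; 40 μg lysate protein resolved by SDS-PAGE, immunoblotted for p53 with GAPDH loading control; bands quantified by densitometry as % of DMSO control (mean ± SEM, N = 3).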

[9] = biological target: T1, Protein Mdm4 (Homo sapiens); test: Inhibition of MDM4 in human U87MG cells assessed as increase in p53 accumulation at 100 nM after 24 hrs in presence of MDM2 inhibitor nutlin-3 and alphaVbeta3 inhibitor cilengitide by Western blot method; assay type: cell-based; summary of the method: as §4
U-87 MG [10] = test: Antiproliferative activity against human U87MG cells at 100 nM after 72 hrs by MTS assay; assay type: functional, cell-based; details: U-87MG ATCC; summary of the method: as §2
MDM4 (Homo sapiens) = MDM4 (Homo sapiens) (UniProt O15151); test: Inhibition of MDM4 in human U87MG cells assessed as increase in PUMA mRNA expression at 100 nM after 24 hrs in presence of MDM2 inhibitor nutlin-3 and alphaVbeta3 inhibitor cilengitide by RT-PCR method
[11] = biological target: T1, Protein Mdm4 (Homo sapiens); test: Inhibition of MDM4 in human U87MG cells assessed as increase in MDM2 mRNA expression at 100 nM after 8 hrs in presence of MDM2 inhibitor nutlin-3 and alphaVbeta3 inhibitor cilengitide by RT-PCR method; assay type: cell-based; summary of the method: as §1
Protein Mdm4 = biological target: T2, Protein Mdm4 (Homo sapiens, UniProt O15151); test: Displacement of p53 from MDM4 in human SHSY-5Y cells incubated for 10 mins by sandwich ELISA method; assay type: cell-based
T2 sequence (O15151 whole entry): T1 sequence (whole entry)

[12] = biological target: T3, E3 ubiquitin-protein ligase Mdm2 (Homo sapiens, UniProt Q00987); test: Displacement of p53 from MDM2 in human U87MG cells incubated for 10 mins by sandwich ELISA method; assay type: cell-based
Target sequence in this assay (Q00987 whole entry): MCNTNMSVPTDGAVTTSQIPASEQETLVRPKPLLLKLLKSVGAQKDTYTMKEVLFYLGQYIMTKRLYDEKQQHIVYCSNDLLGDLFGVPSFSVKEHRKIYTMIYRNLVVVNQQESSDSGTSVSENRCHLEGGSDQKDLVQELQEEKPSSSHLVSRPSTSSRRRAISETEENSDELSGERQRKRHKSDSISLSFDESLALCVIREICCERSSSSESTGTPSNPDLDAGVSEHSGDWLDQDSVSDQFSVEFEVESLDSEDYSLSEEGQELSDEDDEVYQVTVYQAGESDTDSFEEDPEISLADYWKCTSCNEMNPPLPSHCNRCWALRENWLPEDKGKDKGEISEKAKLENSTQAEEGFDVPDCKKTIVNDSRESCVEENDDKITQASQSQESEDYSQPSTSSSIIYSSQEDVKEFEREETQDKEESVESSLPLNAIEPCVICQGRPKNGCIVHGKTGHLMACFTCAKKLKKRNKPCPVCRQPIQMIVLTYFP

U-87 MG [13] = test: Antiproliferative activity against human U87MG cells at 100 nM after 72 hrs in presence of alphaVbeta3 inhibitor cilengitide by MTS assay; assay type: functional, cell-based; details: U-87MG ATCC; summary of the method: as §2
U-87 MG [14] = test: Anti-invasive activity in human U87MG cells at 10 uM after 24 hrs in presence of MDM4 inhibitor SJ-1722550 and alphaVbeta3 inhibitor cilengitide by transwell assay; assay type: functional, cell-based; details: U-87MG ATCC; summary of the method: as §3
U-87 MG [15] = test: Antiproliferative activity against human U87MG cells at 100 nM after 72 hrs in presence of alphaVbeta3 inhibitor cilengitide and MDM4 inhibitor SJ-1722550 by MTS assay; assay type: functional, cell-based; details: U-87MG ATCC; summary of the method: as §2
U-87 MG [16] = test: Anti-invasive activity in human U87MG cells at 10 uM after 24 hrs by transwell assay; assay type: functional; summary of the method: as §3
Homo sapiens [17] = organism: Homo sapiens; details: 100 nM
Homo sapiens [18] = organism: Homo sapiens; details: 100 nM; remark: listed apart in the source
T98G [19] = test: Antiproliferative activity against human T98G cells harboring p53 mutant at nanomolar concentration after 72 hrs by MTS assay; assay type: functional, cell-based; summary of the method: as §2
Homo sapiens [20] = organism: Homo sapiens; details: 100 nM; remark: listed apart in the source
Homo sapiens [21] = organism: Homo sapiens; details: 100 nM; remark: listed apart in the source
U-87 MG [22] = test: Antiproliferative activity against human U87MG cells after 72 hrs by MTS assay
T98G [23] = test: Antiproliferative activity against human T98G cells harboring p53 mutant at micromolar concentration after 72 hrs by MTS assay; assay type: functional, cell-based; summary of the method: as §2
Homo sapiens [24] = organism: Homo sapiens; details: 100 nM; remark: listed apart in the source
U-87 MG [25] = test: Anti-invasive activity in human U87MG cells at 10 uM after 24 hrs in presence of MDM2 inhibitor nutlin-3 and MDM4 inhibitor SJ-1722550 by transwell assay; assay type: functional, cell-based; details: U-87MG ATCC; summary of the method: as §3
[26] = biological target: T1, Protein Mdm4 (Homo sapiens); test: Displacement of p53 from MDM4 in human SHSY-5Y cells at 100 uM incubated for 10 mins by sandwich ELISA method relative to control; assay type: cell-based
Summary of the method: (§5)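 Native complexes in cell lysates (U87MG for p53/MDM2; SHSY-5Y for p53/MDM4). Compound incubated with lysate 10 min at room temperature, then 90 min in wells precoated with anti-MDM2 or anti-MDM4; blocked with 1% BSA, anti-p53 (1:250) 90 min, HRP secondary 60 min, TMB read at 450 nm. Blanks lacked anti-p53. Mean of three determinations.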

[27] = biological target: T3, E3 ubiquitin-protein ligase Mdm2; test: Displacement of p53 from MDM2 in human U87MG cells at 100 uM incubated for 10 mins by sandwich ELISA method relative to control; assay type: cell-based; summary of the method: as §5
Target sequence in this assay (Q00987 whole entry, looked up): as the sequence (Q00987 whole entry) above

U-87 MG [28] = test: Antiproliferative activity against human U87MG cells at 100 nM after 72 hrs in presence of MDM2 inhibitor nutlin-3 by MTS assay; assay type: functional, cell-based; details: U-87MG ATCC; summary of the method: as §2
U-87 MG [29] = test: Antiproliferative activity against human U87MG cells at 100 nM after 72 hrs in presence of MDM2 inhibitor nutlin-3 and MDM4 inhibitor SJ-1722550 by MTS assay; assay type: functional, cell-based; details: U-87MG ATCC; summary of the method: as §2

pIC50 (Integrin alpha-V/beta-3): 8.89
pIC50 (Integrin alpha-5/beta-1): 7.32
Compound: N=C(N)Nc1cccc(C(=O)NCC(=O)N[C@@H](CC(=O)O)C(=O)NCc2ccc(Cl)cc2)c1

pIC50 (Integrin alpha-V/beta-3): 8.55
pIC50 (Integrin alpha-5/beta-1): 7.55
Compound: N=C(N)Nc1cccc(C(=O)NCC(=O)N[C@@H](CC(=O)O)C(=O)NCCc2ccccc2)c1

pIC50 (Protein Mdm4): < 6.00
pIC50 (Integrin alpha-V/beta-3): 9.68
pIC50 (Integrin alpha-5/beta-1): 7.89
pIC50 [12]: < 6.00
Compound: N=C(N)Nc1cccc(C(=O)NCC(=O)N[C@@H](CC(=O)O)C(=O)Nc2ccccc2)c1

pIC50 (Integrin alpha-V/beta-3): 8.66
pIC50 (Integrin alpha-5/beta-1): 7.12
Compound: N=C(N)Nc1cccc(C(=O)NCC(=O)N[C@@H](CC(=O)O)C(=O)NCCc2ccc3ccccc3c2)c1

The remaining lines, values behind:

Compound: CCOc1cc(/C=C2\C(=O)N(c3ccccc3)N=C2C)cc(Cl)c1OCC(=O)OC
inhibition [1]: Active
inhibition [2]: Active
inhibition [3]: Active
inhibition [4]: Active
Activity (U-87 MG [5]): Active
Activity (U-87 MG [6]): Active
inhibition [7]: Active
inhibition [8]: Active
inhibition [9]: Active
Activity (U-87 MG [10]): inactive
inhibition (MDM4 (Homo sapiens)): Active
inhibition [11]: Active

Compound: COc1ccc(C2=N[C@H](c3ccc(Cl)cc3)[C@H](c3ccc(Cl)cc3)N2C(=O)N2CCNC(=O)C2)c(OC(C)C)c1
Activity (U-87 MG [13]): Active
Activity (U-87 MG [14]): Active
Activity (U-87 MG [15]): Active
Activity (U-87 MG [16]; U-87MG ATCC): inactive
Activity (U-87 MG [10]): inactive

Compound: N=C(N)Nc1cccc(C(=O)NCC(=O)N[C@@H](CC(=O)O)C(=O)NC(c2ccccc2)c2ccccc2)c1
inhibition (Homo sapiens [17]): Active
inhibition (Homo sapiens [18]): Active
pIC50 (Integrin alpha-V/beta-3): 8.85
Activity (T98G [19]): inactive
inhibition (Homo sapiens [20]): Active
inhibition (Homo sapiens [21]): Active
pIC50 (Integrin alpha-5/beta-1): 7.66
pIC50 (U-87 MG [22]): 6.94
Activity (U-87 MG [16]): 80%
Activity (T98G [23]): Active
inhibition (Homo sapiens [24]): inactive

Compound: CC(C)[C@H]1C(=O)N[C@@H](CCCNC(=N)N)C(=O)NCC(=O)N[C@@H](CC(=O)O)C(=O)N[C@H](Cc2ccccc2)C(=O)N1C
Activity (U-87 MG [25]): Active
inhibition [26]: 2.6%
inhibition [27]: 14.1%
Activity (U-87 MG [28]): Active
Activity (U-87 MG [29]): Active
Activity (U-87 MG [16]; U-87MG ATCC): Active
Activity (U-87 MG [10]): inactive
